High-throughput results (PubChem BioAssay)
In the library only some 1.8% were active in any assay of this set; here they are far more common.
zVAD death inh: L929 zVAD cell death inhibition | L929 zVAD necroptosis rescue, ATP luminescence, 24 h; with zVAD 60 µM | viability rescue, % at 10 µM | 220,000 tested, 0.38% active | AID 1377;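 active means activation, scaled between plate controls, above about 75%, limit read from the data; inactive means activation under that limit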;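 further: 0% = zVAD with DMSO and 100% = DMSO alone without zVAD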
Autophagy HCS: alters autophagy in cells. MEF GFP-LC3 puncta imaging; test concentration mostly 10 µM. calls only at 10 µM (by protocol). 190,000 tested, 0.98% active. AID 463193;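 active means percentage of spot-positive cells more than 3 SD above its plate mean, without a fluorescence outlier flag or 80% toxicity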;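 further: spot-positive cell cutoff set from DMSO-treated cells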
Mdm2 ligase inh: blocks human Mdm2 ubiquitin ligase activity | cell-based MDM2 ubiquitination luciferase reporter, 2 h; 0 = plate control, 100 = twice control, blank-subtracted | signal enhancement, % at 5 µM | 210,000 tested, 0.11% active | AID 1230;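 active means signal enhancement of 30% or more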;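 further: luminescence tracks abundance of the self-degrading MDM2-luciferase fusion protein; higher signal means inhibition of MDM2 E3 ligase activity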
Target sequence (Q00987 whole entry, looked up, the tested form may be a part): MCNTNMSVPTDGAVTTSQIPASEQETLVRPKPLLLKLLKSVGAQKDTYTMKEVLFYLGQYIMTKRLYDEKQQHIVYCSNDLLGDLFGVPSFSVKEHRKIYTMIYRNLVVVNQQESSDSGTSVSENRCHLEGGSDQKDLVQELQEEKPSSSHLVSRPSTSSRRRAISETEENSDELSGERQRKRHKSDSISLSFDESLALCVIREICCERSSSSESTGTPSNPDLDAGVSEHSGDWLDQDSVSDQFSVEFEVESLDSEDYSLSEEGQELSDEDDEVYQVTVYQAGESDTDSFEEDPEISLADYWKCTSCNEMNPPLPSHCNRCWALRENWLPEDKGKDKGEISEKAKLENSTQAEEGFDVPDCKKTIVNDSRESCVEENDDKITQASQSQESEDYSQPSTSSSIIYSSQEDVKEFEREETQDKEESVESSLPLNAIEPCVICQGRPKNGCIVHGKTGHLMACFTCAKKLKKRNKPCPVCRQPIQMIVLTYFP
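system = mammalian cells stably expressing self-ubiquitinating, self-degrading MDM2 E3–luciferase fusion | quantity = 2000 cells per well seeded | incubation = 4 h cell settling then 2 h compound exposure, 37 °C | signal = SteadyLite luminescence, 15 min reagent step | benchmarks = plate control and blank wells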
TNF death inh: TNF-alpha cell death inhibition in Jurkat FADD-/- cells. activation (protection from cell death), % at 10 µM. Jurkat FADD-/- TNF necroptosis rescue, ATP luminescence, 24 h; 0 = TNF only, 100 = no-TNF cells. 220,000 tested, 0.068% active;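 active means activation, meaning protection from cell death, of at least 50% relative to plate controls; inactive means activation below 50%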;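 further: necroptosis triggered by 40 ng/mL TNF-alpha added together with compound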
Dynein cargo inh: blocks dynein driven cargo transport along microtubules; 3617.4 mouse cells, GR-EGFP nuclear translocation imaging; test concentration mostly 20 µM; stimulated with dexamethasone, 1 µM; stronger effect = lower value; AID 1381; z-score, hits read low; 220,000 tested, 0.47% active;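 active means plate z-score of nuclear minus cytoplasmic receptor signal below a set negative limit, without overly bright fluorescence or cell loss, cut at about -3.5 in these data, passing the limit was not always enough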;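 further: z-score of nuclear minus cytoplasmic ring GR-EGFP intensity difference per well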
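medium = tetracycline-free induction medium containing charcoal-stripped FBS | also added = 1.0 µM final dexamethasone stimulus | schedule = 48 h induction, 1 h compound, 30 min dex at 37 °C | technique = fixed, Hoechst-stained cells imaged at 10x for EGFP | measure = GR-EGFP nuclear translocation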
The depositor's hits bear a star; i = inactive; . = not tested or not shown; + = active, no number.

SMILES | zVAD death inh | Autophagy HCS | Mdm2 ligase inh | TNF death inh | Dynein cargo inh
Cc1ccccc1OCc1nc2ccccc2c(=O)n1/N=C/c1cn[nH]c1-c1ccccc1 | 3 | + | -31 | -1 | 0.28
CC1(C)CCCN(Cc2c(O)ccc3c(=O)c(-c4nc5ccccc5s4)c(N)oc23)C1 | 67 | . | -9 | 3 | -0.6
COc1ccc(NC(=O)c2ccc(-c3nn(C)c(=O)c4ccccc34)cc2)cc1 | 15 | i | 5 | 0 | -1.4
COc1ccc(OC)c(Nc2nc3nonc3nc2N2CCCCC2)c1 | 0 | + | -6 | 0 | 1.3
Cc1nc2c(ccc3nc(NC(=O)Cc4ccccc4)sc32)s1 | . | i | . | 13 | 0.15
CC1=C(C(=O)N2CCOCC2)C(c2ccc(OC(F)F)cc2)NC(=S)N1c1ccccc1 (stereo unspecified) | -1 | + | -14 | 0 | 0.31
NS(=O)(=O)c1ccc(CCNC(=O)c2cccc(OC(F)F)c2)cc1 | 3 | + | 10 | 2 | -0.41
CCOCCCNc1nc2c(C)cccn2c(=O)c1/C=C1\SC(=S)N(CC(C)C)C1=O | 0 | + | 1 | -4 | -1.8
COc1ccc(NC(=S)N(CCCN2CCCC2)Cc2cccn2Cc2ccc(Cl)cc2)cc1Cl | 1 | + | -23 | -12 | 0.54
CCCCN1C(=S)NC[C@@H]1Cc1ccccc1 | -1 | i | . | -1 | -1
Cc1c(C(=O)Nc2ccc(Cl)cc2)c2ccccn2c1CCc1ccncc1 | 1 | i | -17 | -2 | -0.2
CCCn1c(=O)[nH]c(=O)c2c1nc(-c1ccc(OC)c(Br)c1)n2CCOC | 1 | i | 4 | 0 | -1.1
CCN(CC)CCCNc1oc(-c2cccc(Cl)c2)nc1C#N | 1 | + | -16 | 1 | 2.5
COc1cc(SC#N)ccc1N=Cc1c(C)[nH]n(-c2ccc(Cl)cc2)c1=O | 0 | + | 5 | -11 | -0.32
COc1ccccc1Nc1nc2nonc2nc1N1CCC(C)CC1 | -1 | i | -8 | 1 | 4.4
Cc1cccc(CSc2cccc3cccnc23)c1 | 29 | + | -28 | -14 | -0.83
Cc1ccc(-c2cc(NC(=O)CCl)n(-c3ccccc3)n2)cc1 | 19 | + | -10 | -27 | -2.2
CCOC(=O)N1CCN(S(=O)(=O)c2ccc(C(=O)Nc3nc4c(s3)CC(C)CC4)cc2)CC1 (stereo unspecified) | 0 | + | -37 | -1 | -0.22
C(=N\NC1=Nc2cccc3cccc1c23)/c1ccccc1 | 1 | i | -5 | 1 | -0.044
COCCCNC(=O)C(C#N)c1nc2ccccc2nc1N1CCCC1 (stereo unspecified) | 1 | i | -6 | 0 | -0.12
Cc1cc(C)nc(NS(=O)(=O)c2ccc(CC(C)C)cc2)c1 | 0 | . | -6 | -1 | 2.3
O=C(NC(=S)Nc1ccccc1F)c1ccc(Br)o1 | 0 | i | -4 | -2 | -0.24
COC(=O)c1ccc(-c2ccc(Cl)cc2)nc1C | 0 | i | -21 | 1 | 0.46
Nc1ccc(Cl)c(S(=O)(=O)Nc2ccc(Cl)cc2)c1 | 0 | . | -9 | 2 | 1.3
O=C(/C=C/Nc1ccc(F)cc1)c1ccc(Br)cc1 | 0 | i | . | 0 | -0.2
SMILES | zVAD death inh | Autophagy HCS | Mdm2 ligase inh | TNF death inh | Dynein cargo inh
CC(C)CCc1noc(CN(CC2CCC2)CC2CCCO2)n1 (stereo unspecified) | 1 | . | -15 | -1 | 1.4
O=C(CCNC(=O)c1ccccc1)OCC(=O)c1ccccc1 | 4 | i | -18 | 0 | 1.2
O=C(COc1ccccc1-c1ccccc1)NNC(=O)NC1CCCCC1 | 0 | i | . | 0 | -0.041
N#C/C(=C\c1cn(Cc2ccc(F)cc2)c2ccccc12)C(=O)NCc1ccco1 | 1 | + | -9 | 3 | -0.26
CCOC(=O)C1CCCN(C(=O)c2ccc(CNc3c(N4CCC(C)CC4)c(=O)c3=O)cc2)C1 (stereo unspecified) | 2 | i | 92* | 0 | -1
C#CCn1c(=NC(=O)c2ccc(S(=O)(=O)N3CCc4ccccc4C3)cc2)sc2cc(S(N)(=O)=O)ccc21 | 0 | + | -7 | 2 | -0.33
CCCN1C(=O)/C(=C/c2c(NCCCOCC)nc3c(C)cccn3c2=O)SC1=S | 2 | + | -16 | 0 | -1.5
CC1CCC(C(C)C)C(OC(=O)COC(=O)c2ccc(N)cc2)C1 (stereo unspecified) | 1 | i | -9 | 1 | 0.88
Cc1ccc(OCCn2cnc3cc([N+](=O)[O-])ccc3c2=O)cc1 | 0 | + | -17 | -1 | -0.016
COc1cc(NC(=O)c2ccc(-c3ccc(Br)cc3)o2)ccc1NC(=O)C(C)C | 1 | + | -15 | 2 | -0.8
O=Cc1c(N2CCN(c3ccccc3)CC2)nc2ccccn2c1=O | 0 | + | -10 | -3 | -0.27
Cc1ccc(S(=O)(=O)NCCC(=O)NC2CCCC2)cc1 | 0 | + | 0 | -2 | 1.3
COc1cc(/C=C2\C(C)=C(C#N)c3nc(N)c(C#N)c(C)c32)ccc1OCC(=O)O | 1 | . | -20 | -3 | -0.83
CCn1cc(C(C)(C)C)c(C#N)c1NC(C)=O | 4 | + | -3 | 1 | 0.16
COc1ccc(-n2nc([N+](=O)[O-])c(=NCCC3=CCCCC3)n2O)cc1 | 5 | i | 0 | -1 | 1.7
CCc1ccc2c(c1)C1(C(=O)N2)N2CCCC2C(C(=O)c2ccc3ccccc3c2)C12C(=O)Nc1ccccc12 (stereo unspecified) | 2 | i | -3 | 3 | -0.57
O=C(c1ccc(Cl)cc1)c1cc([N+](=O)[O-])ccc1N1CCOCC1 | 0 | + | -1 | -5 | -0.42
CCOC(=O)c1cc(CC)sc1NC(=O)c1cc([N+](=O)[O-])ccc1N1CCOCC1 | -1 | + | -3 | -9 | -1.1
O=C(CSc1nnc2c3ccccc3c3ccccc3c2n1)Nc1ccccc1 | 0 | + | -18 | -7 | -0.8
O=c1[nH]c(N2CCN(c3ccccc3)CC2)nc2c1CCCC2 | 0 | i | -12 | -3 | -1.9
COc1ccc2nc(SCC(=O)Nc3ccc4sc(C)nc4c3)c(C#N)cc2c1 | 0 | + | 2 | -6 | 4.8
O=C(N/N=C/C=C/c1ccccc1)NC1CCCCC1 | 46 | + | 3 | -1 | 0.37
Cn1cc(Br)c(C(=O)Nc2ncc(Br)s2)n1 | 2 | + | -30 | 3 | -0.79
Cc1cc(C)cc(C(=O)Nc2ccc(N3CCCC3)cc2)c1 | 8 | i | -35 | 1 | -0.59
CCC(CC)NCc1ccc2c(c1)c1ccccc1n2CC | 15 | i | -7 | 2 | 0.95
O=C1/C(=C/c2ccccn2)COc2ccccc21 | 1 | i | -11 | -6 | -1.4
CCOC(=O)c1c(C)[nH]c(C(=O)N/N=C/c2cccc(OC)c2)c1C | 6 | i | -5 | -8 | 0.23
COc1cc(/C=C/C(=O)N2C(=O)c3cccc(N)c3C2=O)cc(OC)c1OC | -1 | i | 7 | 20 | -0.32
Cn1nnnc1SCc1ccc(CSc2nnnn2C)cc1 | 2 | i | 0 | 1 | 0.3
